Assay outcomes (PubChem BioAssay)
Rows were chosen to be rich in hits. Some 2.3% of all compounds tested hit in one or more screens of this group.
CSN deneddyl inh = CSN deneddylation inhibition | Q92905 | Purified CSN, SCF-Nedd8-OG deneddylation, fluorescence polarization | inhibition, % at 12.5 µM | 360,000 compounds, 0.38% hits | AID 651999;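 active = pattern-corrected inhibition above about 35%, with an unprinted fluorescence ratio check between 0.5 and 1.5, limit read from the data, passing the limit was not always enough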
Target sequence (Q92905 whole entry, looked up, one chain of several): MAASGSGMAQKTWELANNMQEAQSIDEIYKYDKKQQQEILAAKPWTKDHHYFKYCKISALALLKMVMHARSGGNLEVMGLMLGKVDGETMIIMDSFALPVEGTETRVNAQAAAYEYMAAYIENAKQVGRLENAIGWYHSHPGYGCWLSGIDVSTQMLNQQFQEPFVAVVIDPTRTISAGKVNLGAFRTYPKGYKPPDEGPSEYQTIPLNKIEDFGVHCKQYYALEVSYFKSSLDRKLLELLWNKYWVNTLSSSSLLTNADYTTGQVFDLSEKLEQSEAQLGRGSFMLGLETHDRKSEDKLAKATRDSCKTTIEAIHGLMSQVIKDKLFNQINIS
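Assay system: purified human Csn5 enzyme expressed in HEK293T cells; measure: % inhibition; also added: SCFSkp2-Nedd8OG substrate at 10 nM final; technique: fluorescence polarization; times: reaction 90 min, room temperature; medium: Tris buffer pH 7.5, NaCl, DTT, Tween-20, trehalose, ovalbumin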
Rpn11 inh = blocks the human proteasome subunit Rpn11; O00487; human 26S proteasome, Ub4-pepOG fluorescence polarization; 20S core pre-blocked with epoxomicin; inhibition, % at 20 µM; 360,000 compounds, 0.59% hits;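 active = inhibition at 20 µM, scaled to each plate's controls, above about 33%, limit read from the data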
DNMT1 block = inhibitors of human DNMT1; P26358; DNMT1 molecular beacon, Hinp1I cleavage, fluorescence; inhibition (reported as % activation of signal), % at 10 µM; 360,000 compounds, 0.83% hits; in the data active = inhibition above about 50%
MT1-MMP act inh = MT1-MMP (human) activation inhibition; HT1080 RFP-PRO-GFP cells, GFP/RFP ratio fluorescence, overnight; percent of plate control window, DMSO zero; AID 651647; P50281; 360,000 compounds, 0.061% hits; GFP/RFP ratio change, % at 20 µM;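 active = GFP/RFP ratio change of at least 30% with cell ATP level not reduced by more than half and red fluorescence within 50% of control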
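Assay system: HT1080 RFP-PRO-GFP cells | Dosing: 20 µM single dose, 1% DMSO | Incubation: Cells overnight before dosing, compound overnight, 37 °C, 5% CO2 | Evaluation: GFP/RFP fluorescence ratio | Control set: DMSO-only wells and HT1080 RFP-L50D-GFP cell wells as references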
SKN-1 inh = blocks SKN-1 activity in C. elegans | C. elegans VP596 Pgst-4::GFP/RFP ratio, acrylamide-induced, 24 h | inhibition, % at 21.8 µM | 360,000 compounds, 0.49% hits | AID 624304;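 active = interference check ratio from 0.5 to 1.5 plus GFP to RFP signal ratio inhibition reaching or exceeding a fixed threshold, cut at about 30% in these data, passing the limit was not always enough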
SUMO1 PPI mod = alters human SUMO1 binding to SIM partners; P63165; AID 602429; inhibition, % at 20 µM; SUMO1 binding to a labelled peptide, TR-FRET, 1 h; 360,000 compounds, 0.33% hits; in the data active = inhibition above about 37%
Target sequence (P63165 whole entry, looked up): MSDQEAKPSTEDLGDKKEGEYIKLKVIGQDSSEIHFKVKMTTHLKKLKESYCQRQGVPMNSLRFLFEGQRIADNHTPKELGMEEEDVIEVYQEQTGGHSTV
DNMT1 interf DR = beacon fluorescence artifact, dose response counter-screen; shares compounds with DNMT1 block; molecular beacon fluorescence, spectral interference counter-screen; IC50, µM; 200 tested, under 10 active; AID 602382; call rule not given here
DNMT1 confirm = confirmation of human DNMT1 inhibitors; shares compounds with DNMT1 block; DNMT1 molecular beacon HinP1I cleavage, fluorescence; inhibition, % at 10 µM; 2,300 compounds, 8% hits; AID 602385;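 active = average inhibition of at least 30% in the single-concentration confirmation test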
Beacon interf = counter-screen for DNMT1 inhibitors: spectral interference. AID 602387. DNMT1 molecular beacon spectral interference counterscreen, fluorescence 485/520. activation (fluorescence interference), % at 10 µM. shares compounds with DNMT1 block. 2,300 compounds, 1% hits;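 active = activation of at least 30% at 10 µM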;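 also: DNMT1 catalytic domain with a HinP1I cleavage step and a FAM/dabcyl DNA beacon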
Of the large screens only hits and unclear results are named; the others gave an inactive call (follow-up assays come after a bar, where shown).

O=C(CSc1nc2c(cnn2-c2ccccc2)c(=O)[nH]1)c1ccc(Cl)cc1	CSN deneddyl inh 88, DNMT1 block 86 | DNMT1 interf DR inactive | DNMT1 confirm 31 | Beacon interf inactive
O=C(NC1CCCCC1)N(c1ccccc1)c1nnc(-c2cccc([N+](=O)[O-])c2)s1	none
N#C/C(=C\c1ccc(-c2ccc(F)cc2)o1)C(=O)Nc1nc(-c2cccs2)cs1	none
CC(C)C[C@H]1CN(CCCC[C@@H]2CNC(=O)C(=O)N2Cc2ccccc2)C(=O)C(=O)N1Cc1ccccc1	none (no result: Rpn11 inh, DNMT1 block)
C=CCn1c(SC(F)F)nc2scc(-c3ccco3)c2c1=O	none
O=C(Nc1ccc(S(=O)(=O)NCc2ccco2)cc1)c1cccc(F)c1	DNMT1 block 83.5 | DNMT1 confirm inactive | Beacon interf inactive
O=C(CSCc1ccc(Cl)cc1)Nc1ccc(-c2nnc(-c3ccccc3)o2)cc1	DNMT1 block 72 | DNMT1 confirm inactive | Beacon interf inactive
O=C(COc1cccc(Br)c1)NN=C1c2ccccc2-c2ccccc21	DNMT1 block 54 | DNMT1 confirm inactive | Beacon interf inactive
CC(C)(C)c1ccc(OCC(=O)Nc2ccc(-c3nc4cccnc4o3)cc2)cc1	DNMT1 block 55 | DNMT1 confirm inactive | Beacon interf inactive
CC1Cc2nc(SCC(=O)N3CCCCC3)n(C)c(=O)c2S1 (stereo not drawn)	none
Cc1ccc(Cl)cc1NC(=O)COC(=O)C1CCCC1	DNMT1 block 55 | DNMT1 confirm inactive | Beacon interf inactive
CC(C)C[C@H]1CN(CCCC[C@@H]2CNC(=O)C(=O)N2CC2CCCCC2)C(=O)C(=O)N1CCc1ccccc1	none (no result: Rpn11 inh, DNMT1 block)
N#Cc1ccc(S(=O)(=O)N2CCCCC2c2cc(C(=O)Nc3cccc4c3CCCC4)no2)cc1 (stereo not drawn)	none
Clc1ccc(OCc2nn3c(-c4ccccc4)nnc3s2)c(Cl)c1	DNMT1 block 59 | DNMT1 confirm inactive | Beacon interf inactive
O=C(O)c1ccc(COc2c(F)c(F)c(F)c(F)c2F)o1	DNMT1 block 56 | DNMT1 confirm inactive | Beacon interf inactive
N#C/C(=C/c1ccccc1OCc1ccc(F)cc1)c1ccc(C(=O)O)cc1	none
CCCCN(C(=O)c1cccc(-n2cccc2)c1)c1c(N)n(Cc2ccccc2)c(=O)[nH]c1=O	DNMT1 block 92 (not shown: Rpn11 inh) | DNMT1 confirm inactive | Beacon interf inactive
COCOc1cccc(CN2CCC(C)(Oc3ccc(C(C)=O)cc3)C2)c1 (stereo not drawn)	none
O=C(O)c1ccc(-c2ccc(/C=C3\NC(=O)N(Cc4ccc(Cl)cc4)C3=O)o2)cc1Cl	DNMT1 block 88 | DNMT1 interf DR inactive | DNMT1 confirm 60 | Beacon interf inactive
Cc1ccc2nc(N3C(=O)C(O)=C(C(=O)c4ccc(C)o4)C3c3ccco3)sc2c1 (stereo not drawn)	none
COc1ccc2nc(C)cc(Nc3ccc(N4CCN(C)CC4)cc3)c2c1	DNMT1 block 70.1 | DNMT1 interf DR inactive | DNMT1 confirm 33.4 | Beacon interf inactive
O=C(C[C@@H]1C=C[C@@H](NC(=O)C2CC2)[C@@H](CO)O1)NCc1ccccc1Cl	none (no result: Rpn11 inh, DNMT1 block)
N#C/C(=C/c1ccc(-c2ccc([N+](=O)[O-])cc2)o1)C(=O)Nc1nc(-c2cccs2)cs1	DNMT1 block 87.3 | DNMT1 confirm inactive | Beacon interf inactive
O=C1NC(=S)S/C1=C\c1ccc(SCc2ccccc2)o1	Rpn11 inh 84, DNMT1 block 82 | DNMT1 confirm inactive | Beacon interf inactive
Cc1ccc(S(=O)(=O)N(C)c2ccc(OC(C)C(=O)N(C)c3ccccc3)cc2)cc1 (stereo not drawn)	DNMT1 block 78.6 | DNMT1 confirm inactive | Beacon interf inactive
Cc1nn(C)cc1/C=C1\SC(=S)NC1=O	none
